In ChEMBL document CHEMBL3272288, “Cannabinoids. Synthesis and central nervous system activity of 8-substituted 10-hydroxy-5,5-dimethyl-5H-[1]benzopyrano[4,3-c]pyridine and derivatives” (1977):
The source made the active and inactive calls. The calls are words filed in the database; no cut-off is given here.

Legend:
[1] = system: Mus musculus; assay: Antidepressant activity in mouse assessed as potentiation of (+/-)Dopa-induced motor responses at 5 mg/kg, po challenged with Dopa after 4 hrs compound treatment; format: functional, organism-based; design: dose 5 mg/kg
[2] = system: Rattus norvegicus; assay: Antianxiety activity in Long-Evens rat assessed as decrease in motor activity at 5 mg/kg, po by tranquilizer activity test; format: functional
[3] = system: Canis familiaris; assay: Antianxiety activity in po dosed beagle-like dog assessed as minimum dose required to produce moderate ataxia; format: functional, Canis lupus familiaris
How it was run: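 Minimum dose producing ataxia, with two or more dogs per dose.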

[4] = system: Mus musculus; assay: Antianxiety activity in albino BALB/cJ mouse assessed as decrease in foot shock-induced fighting behavior at 10 mg/kg, po by tranquilizer activity test; format: functional
[5] = system: Rattus norvegicus; assay: Antianxiety activity in Long-Evens rat assessed as decrease in motor activity at 2 mg/kg, po by tranquilizer activity test; format: functional
[6] = system: Rattus norvegicus; assay: Antipsychotic activity in Long-Evens rat assessed as reduction in methamphetamine-induced hyperactivity at 5 mg/kg, po; format: functional
[7] = system: Mus musculus; assay: Analgesic activity in po dosed mouse assessed as inhibition of acetic acid-induced writhing; format: functional
[8] = system: Rattus norvegicus; assay: Analgesic activity in po dosed Sprague-Dawley rat by tail flick assay; format: functional
[9] = system: Rattus norvegicus; assay: Hyperexcitability activity in Long-Evens black-hooded rat assessed as behavioral responses to tactile stimulation at 10 mg/kg, po; format: functional, organism-based; design: dose 10 mg/kg
How it was run: (§1)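 Rats randomly split into groups of four, dosed orally, then held singly in a sound-attenuated room. At 1, 2, 3 and 4 h each was probed with a wooden rod and scored for exaggerated motor reaction, squeaking and biting (maximum 16 per response). Index is the summed score of the three responses divided by the maximum of 48.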

[10] = system: Felis catus; assay: Sedative-hypnotic activity in cat assessed as change in total sleep time at 5 mg/kg, po after 12 hrs; format: functional
How it was run: (§2)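 Total sleep time was recorded 12 h after drug, with two or more cats per dose. The value is the change in minutes from paired control experiments; a negative value means decreased sleep.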

[11] = system: Rattus norvegicus; assay: Antianxiety activity in Long-Evens rat assessed as decrease in motor activity at 20 mg/kg, po by tranquilizer activity test; format: functional
[12] = system: Rattus norvegicus; assay: Hyperexcitability activity in Long-Evens black-hooded rat assessed as behavioral responses to tactile stimulation at 80 mg/kg, po; format: functional, organism-based; design: dose 80 mg/kg; how it was run: as §1
[13] = system: Rattus norvegicus; assay: Antipsychotic activity in Long-Evens rat assessed as reduction in methamphetamine-induced hyperactivity at 10 mg/kg, po; format: functional
[14] = system: Felis catus; assay: Sedative-hypnotic activity in cat assessed as change in total sleep time at 1 mg/kg, po after 12 hrs; format: functional; how it was run: as §2
[15] = system: Rattus norvegicus; assay: Antianxiety activity in Long-Evens rat assessed as decrease in motor activity at 10 mg/kg, po by tranquilizer activity test; format: functional
[16] = system: Rattus norvegicus; assay: Antipsychotic activity in Long-Evens rat assessed as increase in methamphetamine-induced hyperactivity at 5 mg/kg, po; format: functional
[17] = system: Rattus norvegicus; assay: Hyperexcitability activity in Long-Evens black-hooded rat assessed as behavioral responses to tactile stimulation at 20 mg/kg, po; format: functional, organism-based; design: dose 20 mg/kg; how it was run: as §1
[18] = system: Felis catus; assay: Sedative-hypnotic activity in cat assessed as change in total sleep time at 0.5 mg/kg, po after 12 hrs; format: functional; how it was run: as §2
[19] = system: Rattus norvegicus; assay: Antipsychotic activity in Long-Evens rat assessed as reduction in methamphetamine-induced hyperactivity at 20 mg/kg, po; format: functional
[20] = system: Mus musculus; assay: Antianxiety activity in albino BALB/cJ mouse assessed as decrease in foot shock-induced fighting behavior at 5 mg/kg, po by tranquilizer activity test; format: functional
[21] = system: Felis catus; assay: Sedative-hypnotic activity in cat assessed as change in total sleep time at 0.25 mg/kg, po after 12 hrs; format: functional; how it was run: as §2
[22] = system: Felis catus; assay: Sedative-hypnotic activity in cat assessed as change in total sleep time at 0.1 mg/kg, po after 12 hrs; format: functional; how it was run: as §2
[23] = system: Rattus norvegicus; assay: Antipsychotic activity in Long-Evens rat assessed as increase in methamphetamine-induced hyperactivity at 10 mg/kg, po; format: functional
[24] = system: Felis catus; assay: Sedative-hypnotic activity in cat assessed as change in total sleep time at 2.5 mg/kg, po after 12 hrs; format: functional; how it was run: as §2
[25] = system: Mus musculus; assay: Increase in foot shock-induced fighting behavior in albino BALB/cJ mouse at 5 mg/kg, po by tranquilizer activity test; format: functional
[26] = system: Rattus norvegicus; assay: Antipsychotic activity in Long-Evens rat assessed as increase in methamphetamine-induced hyperactivity at 20 mg/kg, po; format: functional
[27] = system: Rattus norvegicus; assay: Antipsychotic activity in Long-Evens rat assessed as reduction in methamphetamine-induced hyperactivity at 2 mg/kg, po; format: functional

CCCCCC(C)C(C)c1cc(OC(C)=O)c2c(c1)OC(C)(C)c1ccncc1-2 (stereo not drawn)
Activity [1]: Active
inhibition in vivo at 5 mg/kg [2]: 86%
Activity [3]: <5 mg/kg
inhibition in vivo at 10 mg/kg [4]: 48%
inhibition in vivo at 2 mg/kg [5]: 43%
inhibition in vivo at 5 mg/kg [6]: 46%
ED50 [7]: 3.3 mg/kg

CC(CCCc1ccc(F)cc1)c1cc(O)c2c(c1)OC(C)(C)c1cc[n+]([O-])cc1-2 (stereo not drawn)
Activity [1]: Active
inhibition in vivo at 5 mg/kg [2]: 18%
inhibition in vivo at 10 mg/kg [4]: 24%
ED50 [8]: > 40 mg/kg
Activity [9]: inactive
inhibition in vivo at 5 mg/kg [6]: 16%
ED50 [7]: > 10 mg/kg

CCCCCC(C)C(C)c1cc(OC)c2c(c1)OC(C)(C)c1ccncc1-2 (stereo not drawn)
Activity [1]: Active
Time [10]: 102 min
inhibition in vivo at 20 mg/kg [11]: 46%
Activity [3]: 2 mg/kg
Activity [12]: inactive
inhibition in vivo at 10 mg/kg [13]: 12%
Time [14]: 58 min
inhibition in vivo at 10 mg/kg [4]: 29%
ED50 [8]: > 200 mg/kg
inhibition in vivo at 10 mg/kg [15]: 37%
Activity [9]: inactive
Activity [16]: 15%
ED50 [7]: 158 mg/kg

COc1cc(C(C)CCCc2ccc(F)cc2)cc2c1-c1cnccc1C(C)(C)O2 (stereo not drawn)
Activity [1]: Active
Time [10]: 121 min
Activity [3]: 10 mg/kg
inhibition in vivo at 10 mg/kg [13]: 48%
inhibition in vivo at 10 mg/kg [4]: 65%
ED50 [8]: > 40 mg/kg

CCCCCC(C)C(C)c1cc(OCCCN2CCCCC2)c2c(c1)OC(C)(C)c1ccncc1-2.Cl (stereo not drawn)
Activity [1]: Active
Time [10]: -153 min
Activity [12]: inactive
inhibition in vivo at 10 mg/kg [13]: 15%
Activity [17]: inactive
ED50 [8]: > 40 mg/kg

C#CCN1CCC2=C(C1)c1c(O)cc(C(C)CCCc3ccc(F)cc3)cc1OC2(C)C (stereo not drawn)
Activity [1]: Active
Time [18]: 99 min
Activity [3]: 1 mg/kg
inhibition in vivo at 10 mg/kg [4]: 47%
ED50 [8]: 3.7 mg/kg
inhibition in vivo at 10 mg/kg [15]: 57%
Activity [9]: Active
inhibition in vivo at 5 mg/kg [6]: 25%
ED50 [7]: 5.3 mg/kg

C#CCOc1cc(C(C)C(C)CCCCC)cc2c1-c1cnccc1C(C)(C)O2 (stereo not drawn)
Activity [1]: Active
inhibition in vivo at 5 mg/kg [2]: 27%
Time [10]: 114 min
Activity [3]: 2 mg/kg
inhibition in vivo at 10 mg/kg [13]: 31%
Time [14]: 82 min
inhibition in vivo at 10 mg/kg [4]: 6%
ED50 [8]: > 40 mg/kg
Activity [9]: inactive
inhibition in vivo at 20 mg/kg [19]: 42%
ED50 [7]: > 40 mg/kg

CCCCCC(C)C(C)c1cc(O)c2c(c1)OC(C)(C)c1ccncc1-2 (stereo not drawn)
Activity [1]: Active
inhibition in vivo at 5 mg/kg [2]: 79%
Activity [3]: <1 mg/kg
inhibition in vivo at 5 mg/kg [20]: 29%
inhibition in vivo at 10 mg/kg [4]: 36%
Time [21]: 193 min
ED50 [8]: 3.07 mg/kg
Time [22]: 225 min
inhibition in vivo at 5 mg/kg [6]: 61%
ED50 [7]: 3.3 mg/kg

CCCCCc1cc(O)c2c(c1)OC(C)(C)[C@@H]1CCC(C)=C[C@@H]21 [DRONABINOL]
Activity [1]: Active
Activity [3]: 4 mg/kg
inhibition in vivo at 5 mg/kg [20]: 36%
Time [14]: 29 min
ED50 [8]: 27.2 mg/kg
inhibition in vivo at 10 mg/kg [15]: 39%
inhibition in vivo at 5 mg/kg [6]: 15%
ED50 [7]: 43 mg/kg

C=CCOc1cc(C(C)CCCc2ccc(F)cc2)cc2c1-c1cnccc1C(C)(C)O2 (stereo not drawn)
Activity [1]: Active
inhibition in vivo at 10 mg/kg [13]: 20%
Activity [17]: inactive
inhibition in vivo at 10 mg/kg [4]: 17%
ED50 [8]: > 40 mg/kg
inhibition in vivo at 20 mg/kg [19]: 27%

CCCCCC(C)C(C)c1cc(O)c2c(c1)OC(C)(C)c1cc[n+]([O-])cc1-2 (stereo not drawn)
Activity [1]: Active
inhibition in vivo at 5 mg/kg [2]: 14%
Time [18]: 59 min
Activity [23]: 12%
inhibition in vivo at 10 mg/kg [4]: 44%
ED50 [8]: > 40 mg/kg
inhibition in vivo at 10 mg/kg [15]: 40%
Activity [9]: inactive
Activity [16]: 42%
ED50 [7]: 8.6 mg/kg

CCCCCC(C)C(C)c1cc(OCC2CC2)c2c(c1)OC(C)(C)c1ccncc1-2 (stereo not drawn)
Activity [1]: Active
Activity [12]: inactive
inhibition in vivo at 10 mg/kg [13]: 1%
Activity [17]: inactive
ED50 [8]: > 40 mg/kg
Time [24]: 105 min

CCCCCC(C)C(C)c1cc(OC(=O)CCCN2CCCCC2)c2c(c1)OC(C)(C)c1ccncc1-2.Cl (stereo not drawn)
Activity [1]: Active
inhibition in vivo at 5 mg/kg [2]: 43%
Activity [25]: 3%
inhibition in vivo at 10 mg/kg [15]: 63%
Activity [9]: Active
inhibition in vivo at 5 mg/kg [6]: 40%
ED50 [7]: 4 mg/kg

CC(CCCc1ccc(F)cc1)c1cc(O)c2c(c1)OC(C)(C)c1ccncc1-2 (stereo not drawn)
Activity [1]: Active
inhibition in vivo at 5 mg/kg [2]: 34%
inhibition in vivo at 5 mg/kg [20]: 58%
ED50 [8]: 5.7 mg/kg
inhibition in vivo at 5 mg/kg [6]: 40%
ED50 [7]: 7.1 mg/kg

CCCCCC(C)C(C)c1cc(OCCCN2CCOCC2)c2c(c1)OC(C)(C)c1ccncc1-2.Cl (stereo not drawn)
Activity [1]: Active
Time [10]: -11 min
Activity [12]: inactive
Activity [23]: 13%
Activity [17]: inactive
ED50 [8]: > 40 mg/kg
Activity [26]: 28%

C#CCN1CCC2=C(C1)c1c(O)cc(C(C)C(C)CCCCC)cc1OC2(C)C (stereo not drawn)
Activity [1]: Active
Activity [3]: 1 mg/kg
inhibition in vivo at 5 mg/kg [20]: 48%
ED50 [8]: 13.8 mg/kg
inhibition in vivo at 10 mg/kg [15]: 51%
Time [22]: 100 min
inhibition in vivo at 5 mg/kg [6]: 59%
ED50 [7]: 4.3 mg/kg

CCCCCC(C)C(C)c1cc(OC(=O)OCC)c2c(c1)OC(C)(C)c1ccncc1-2 (stereo not drawn)
Activity [1]: Active
inhibition in vivo at 5 mg/kg [2]: 93%
inhibition in vivo at 10 mg/kg [4]: 12%
inhibition in vivo at 2 mg/kg [27]: 37%
inhibition in vivo at 5 mg/kg [6]: 66%
ED50 [7]: 5.2 mg/kg
